Compounds with a hit are over-represented: about 3.3% of the library has one in this group of screens.
Arr AP2 block = inhibitors of beta-arrestin/AP2 binding, primary screen, biochemical, GPCR trafficking, flow cytometry; FITC-arrestin peptide / GST-AP2 beads; AP2 beta2 appendage carries R879A mutation; inhibition, % at 10 µM; hit rate 0.31% among 340,000; AID 504490, 2011;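 active means inhibition above a set limit, near 3 SD of compounds lacking own fluorescence, cut at about 54% in these data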;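 further: plate controls were DMSO wells for no effect and 5 µM unlabelled arrestin peptide for full effect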
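Test system: GST-tagged AP2 beta2-adaptin appendage (R879A) on 4 µm glutathione beads; also added: fluorescein-tagged arrestin peptide at 50 nM final; timing: 12 min plus 1 h, RT; signal: flow cytometry, FL1 (488/535 nm); read-out: percent drop in bead-associated FITC signal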
NRP1-CendR mod = modulators of CendR peptide binding to NRP-1, primary screen, biochemical, fluorescence polarization, uHTS | Neuropilin-1 (Homo sapiens), O14786 | FAM-RPARPAR peptide binding to NRP-1 | inhibition, % at 25 µM | hit rate 0.85% among 360,000 | AID 602438, 2012;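 active means inhibition or corrected inhibition above about 18%, plus a signal ratio from 0.5 to 1.5, limit read from the data, passing the limit was not always enough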
PfM18AAP inh-1 = PfM18AAP inhibitors, malaria aminopeptidase, primary screen, biochemical, QFRET, recombinant enzyme | inhibition, % at 7.35 µM | hit rate 1.2% among 290,000 | M18 aspartyl aminopeptidase (Plasmodium falciparum 3D7) | AID 1822, 2009 | H-Glu-NHMec fluorogenic cleavage;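 active means inhibition above the campaign mean inhibition over all tested compounds plus 3 SD, cut at about 28% in these data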;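 further: 0% = plate median of test compound wells and 100% = 2 mM ZnCl2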
m5-HT2A agonist = mouse Htr2a agonists via beta-arrestin recruitment, primary screen, cell-based, luminescence. 5-hydroxytryptamine receptor 2A (Mus musculus), P35363. activation, % at 7.6 µM. CHO-K1 mHTR2A beta-arrestin complementation; percent of 30 µM serotonin response. hit rate 0.66% among 360,000;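 active means activation above a run cutoff, the mean activation of all tested compounds plus 3 SD, cut at about 14% in these data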;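 further: 0% = plate median of compound wells and 100% = 30 µM serotonin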
Lipid droplet = inhibitors of hepatocyte lipid droplet formation, primary screen, imaging, high-throughput imaging, BODIPY stain; hit rate 0.4% among 240,000; inhibition, % at 6.5 µM; AML12 mouse hepatocytes, oleate lipid droplets; AID 1656, 2009;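 active means lipid droplet intensity inhibited by at least 50%, with more than 500 cells counted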
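Assay system: AML12 mouse liver cells | Compound: 6.5 µM single-point dosing | Schedule: Overnight exposure | Technique: Fluorescence imaging, 20x objective, two fields per well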
sPLA2-III inh = human group III sPLA2 inhibitors, primary screen, biochemical, QFRET, BODIPY PC-A2 liposome substrate; inhibition, % at 12.2 µM; hit rate 0.56% among 370,000; AID 743126, 2013; Group 3 secretory phospholipase A2 (Homo sapiens), Q9NZ20; QFRET BODIPY PC-A2 liposome hydrolysis, fluorescence;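 active means inhibition above mean plus 3 SD of compounds lying within the high and low control bounds, cut at about 19% in these data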;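 further: 0% = median of test compound wells and 100% = no enzyme DMSO wells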
PfM18AAP inh-2 = PfM18AAP inhibitors, malaria aminopeptidase, confirmation, biochemical, QFRET, recombinant enzyme, triplicate. shares compounds with PfM18AAP inh-1. H-Glu-NHMec fluorogenic cleavage. inhibition, % at 7.35 µM. hit rate 28% among 2,400;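 active means mean inhibition over replicate wells above the hit cutoff set for the earlier primary screen, cut at about 29% in these data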;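 further: 0% = median of test compound wells and 100% = 2 mM ZnCl2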
CTSL1 counter = cathepsin L1 inhibitors, retest, confirmation, counter-screen for PFM18AAP inhibitor project, biochemical, QFRET, triplicate. shares compounds with PfM18AAP inh-1. purified cathepsin L1, Z-Leu-Arg-MCA fluorescence. inhibition, % at 5.96 µM. 2,400 tested, under 10 active. AID 2178, 2009;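 active means average inhibition across replicates above the hit cutoff set in the earlier primary screen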;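 further: 0% = median of test compound wells and 100% = Z-Phe-Ala-diazomethylketone 1 µM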
Target sequence (P07711 whole entry, looked up): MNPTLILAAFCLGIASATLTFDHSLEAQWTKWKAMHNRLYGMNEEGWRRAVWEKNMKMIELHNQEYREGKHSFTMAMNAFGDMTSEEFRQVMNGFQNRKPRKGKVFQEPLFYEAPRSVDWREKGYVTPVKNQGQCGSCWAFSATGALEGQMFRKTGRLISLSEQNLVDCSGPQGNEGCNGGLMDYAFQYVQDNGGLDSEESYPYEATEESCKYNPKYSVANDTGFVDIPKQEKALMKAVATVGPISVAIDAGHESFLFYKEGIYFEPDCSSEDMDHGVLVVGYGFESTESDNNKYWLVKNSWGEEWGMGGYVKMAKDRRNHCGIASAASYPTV
* marks the source's active call; other numbers are inactive results.

`COc1ccc(N2C(=O)/C(=C/c3cccnc3)NC2=S)cc1` gave Arr AP2 block 6, NRP1-CendR mod -2, PfM18AAP inh-1 -3, m5-HT2A agonist -5, Lipid droplet -2 and sPLA2-III inh 7.
For CC1=CC(C)(C)N(C(=O)CSc2ncn[nH]2)c2ccc(C)cc21 the results were Arr AP2 block -25, NRP1-CendR mod -6, PfM18AAP inh-1 56*, m5-HT2A agonist 2, Lipid droplet 9, sPLA2-III inh -28, PfM18AAP inh-2 -31 and CTSL1 counter 4.
CCCOC(=O)Nc1ccc(S(=O)(=O)Nn2cnnc2)cc1 was read as Arr AP2 block 4, NRP1-CendR mod -8, PfM18AAP inh-1 48*, m5-HT2A agonist -1, sPLA2-III inh 4, PfM18AAP inh-2 51* and CTSL1 counter -4.
For CCN(CC)c1ccc(N=Cc2cc(Br)ccc2O)cc1 the results were NRP1-CendR mod -51, PfM18AAP inh-1 37*, m5-HT2A agonist 6, Lipid droplet 0, sPLA2-III inh 1, PfM18AAP inh-2 -18 and CTSL1 counter -5.
Screening C=C(C1=CCN(S(=O)C(C)(C)C)[C@@H]1CCO)c1ccccc1 (stereo not given in full) returned Arr AP2 block 16, NRP1-CendR mod -6, m5-HT2A agonist 3 and sPLA2-III inh -3.
For COP1(=O)CCOCC[C@H](CC(C)C)NC(=O)[C@H](CC(C)C)N1 (stereo not given in full) the results were sPLA2-III inh 11.
Screening O=C(O[C@@H]1OC2COC(=O)c3cc(O)c(O)c(O)c3-c3c(cc(O)c(O)c3O)C(=O)O[C@@H]([C@H]1O)[C@@H]2O)c1cc(O)c(O)c(O)c1 returned Arr AP2 block 23, NRP1-CendR mod -91, PfM18AAP inh-1 62*, m5-HT2A agonist 3, Lipid droplet -2, PfM18AAP inh-2 45* and CTSL1 counter -2.
`CC(C)n1c(=O)[nH][nH]c1=S` gave Arr AP2 block 6, NRP1-CendR mod 3, PfM18AAP inh-1 57*, m5-HT2A agonist 4, Lipid droplet 16, sPLA2-III inh 7, PfM18AAP inh-2 36* and CTSL1 counter 1.
For CN1CCN(NC(=O)CN2C(=O)S/C(=C\c3c(Cl)cccc3Cl)C2=O)CC1 the results were Arr AP2 block 34, NRP1-CendR mod 2, PfM18AAP inh-1 42*, m5-HT2A agonist 0, Lipid droplet -5, sPLA2-III inh -2, PfM18AAP inh-2 -30 and CTSL1 counter 0.
Screening O=S1(=O)CC(N2CCC(Cc3ccccc3)CC2)CN1CCc1ccccc1 (stereo not given) returned NRP1-CendR mod 11, m5-HT2A agonist -2 and sPLA2-III inh -9.
For COc1cccc(OC)c1C(=O)NC(=O)NNc1cc(C(F)(F)F)cc(C)n1 the results were Arr AP2 block 4, NRP1-CendR mod 0, PfM18AAP inh-1 40*, m5-HT2A agonist 0, Lipid droplet -1, sPLA2-III inh 11, PfM18AAP inh-2 -1 and CTSL1 counter 3.
Screening CCCCNc1ccc2c(c1)OC[C@H](Cc1ccccc1)NS2(=O)=O returned sPLA2-III inh -6.
Screening CCC1(C(=O)c2ccccc2)C2c3cc(Br)ccc3OC(=O)C21C(=O)N1CCOCC1 (stereo not given) returned Arr AP2 block 5, NRP1-CendR mod -7, PfM18AAP inh-1 -12, m5-HT2A agonist 3 and sPLA2-III inh -16.
For Nc1nc(Nc2cccc(Cl)c2)n[nH]1 the results were Arr AP2 block -14, NRP1-CendR mod 13, PfM18AAP inh-1 43*, m5-HT2A agonist -1, Lipid droplet -11, sPLA2-III inh -1, PfM18AAP inh-2 7 and CTSL1 counter 2.
`N#C/C(=C/c1ccc(O)c(O)c1)C(=O)NCc1ccc(Cl)cc1` gave Arr AP2 block 39, NRP1-CendR mod -79, PfM18AAP inh-1 38*, m5-HT2A agonist -4, Lipid droplet 2, sPLA2-III inh -9, PfM18AAP inh-2 5 and CTSL1 counter 0.
S=c1[nH]nc(-c2cc(-c3ccccc3)n[nH]2)n1/N=C/C(Br)=C/c1ccccc1 was read as Arr AP2 block 10, NRP1-CendR mod -5, PfM18AAP inh-1 1, m5-HT2A agonist 1, Lipid droplet 7 and sPLA2-III inh 11.
O=c1c2ccccc2cnn1Cc1n[nH]c(=S)n1-c1ccccc1Cl was read as Arr AP2 block 4, NRP1-CendR mod 5, PfM18AAP inh-1 38*, m5-HT2A agonist 8, Lipid droplet -9, sPLA2-III inh 8, PfM18AAP inh-2 6 and CTSL1 counter 1.
COc1ccc(S(=O)(=O)n2c([N+](=O)[O-])cnc2C)cc1OC was read as Arr AP2 block 19, NRP1-CendR mod 12, PfM18AAP inh-1 4, m5-HT2A agonist 8, Lipid droplet 11 and sPLA2-III inh 2.
For Oc1c(Br)cc(/C=N/Nc2nncc3ccccc23)cc1Br the results were PfM18AAP inh-1 33*, Lipid droplet 8, PfM18AAP inh-2 10 and CTSL1 counter 4.
For N#C/C(=C\c1cc(O)c(O)c(O)c1)C(N)=O the results were Arr AP2 block 37, NRP1-CendR mod -15, PfM18AAP inh-1 60*, m5-HT2A agonist -4, Lipid droplet -2, sPLA2-III inh 9, PfM18AAP inh-2 26 and CTSL1 counter 1.
For COc1cc(/C=C/C(=O)O)cc(S(=O)(=O)Nc2ccc3nc(C)sc3c2)c1OC the results were Arr AP2 block 24, NRP1-CendR mod -6, PfM18AAP inh-1 38*, m5-HT2A agonist 2, Lipid droplet 23, sPLA2-III inh -8, PfM18AAP inh-2 -6 and CTSL1 counter 2.
COc1ccc2ccccc2c1/C=N/NC(=O)c1ccc(C)nc1 was read as Arr AP2 block 1, NRP1-CendR mod 1, PfM18AAP inh-1 12, m5-HT2A agonist -8, Lipid droplet 7 and sPLA2-III inh -5.
Cc1ccc(-n2c(CNc3ccc(F)cc3)nnc2SCC(=O)O)cc1 was read as Arr AP2 block -56, NRP1-CendR mod 10, PfM18AAP inh-1 -4, m5-HT2A agonist 0, Lipid droplet 3 and sPLA2-III inh -6.
